Rows were chosen to be rich in hits. Some 2.4% of all compounds tested hit in one or more screens of this group.
Neddylation inh – inhibitors of cullin neddylation, primary screen, biochemical, TR-FRET, uHTS, NAE and Ubc12; NEDD8-conjugating enzyme Ubc12 (Homo sapiens) + NEDD8-activating enzyme E1 regulatory …; 360,000 tested, 0.58% active; inhibition, % at 25 µM; in the data active means inhibition above about 36%
Target sequence (P61081 whole entry, looked up): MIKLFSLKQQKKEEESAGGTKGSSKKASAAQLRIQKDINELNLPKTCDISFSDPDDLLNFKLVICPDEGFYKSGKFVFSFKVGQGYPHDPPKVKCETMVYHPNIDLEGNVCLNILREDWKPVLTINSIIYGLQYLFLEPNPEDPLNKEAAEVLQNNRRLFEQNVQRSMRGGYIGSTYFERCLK
Target sequence (Q13564 whole entry, looked up): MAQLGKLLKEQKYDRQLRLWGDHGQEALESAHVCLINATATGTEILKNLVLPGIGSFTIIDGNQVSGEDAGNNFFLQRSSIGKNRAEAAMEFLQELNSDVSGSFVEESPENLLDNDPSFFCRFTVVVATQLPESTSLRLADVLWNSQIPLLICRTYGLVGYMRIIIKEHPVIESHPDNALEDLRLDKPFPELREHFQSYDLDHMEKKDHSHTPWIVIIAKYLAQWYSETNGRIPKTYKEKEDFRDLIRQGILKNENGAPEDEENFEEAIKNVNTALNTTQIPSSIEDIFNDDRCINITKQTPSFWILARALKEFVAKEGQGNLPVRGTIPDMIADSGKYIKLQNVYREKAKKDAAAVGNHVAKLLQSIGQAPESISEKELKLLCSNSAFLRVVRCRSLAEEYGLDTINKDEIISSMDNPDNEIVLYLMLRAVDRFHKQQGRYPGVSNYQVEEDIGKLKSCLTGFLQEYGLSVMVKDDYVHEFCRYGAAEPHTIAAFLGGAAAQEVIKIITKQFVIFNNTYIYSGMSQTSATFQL
Rpn11 block – Rpn11 (PSMD14) deubiquitinase inhibitors, primary screen, biochemical, fluorescence polarization, uHTS | inhibition, % at 20 µM | human 26S proteasome, Ub4-pepOG fluorescence polarization; 20S core pre-blocked with epoxomicin | 360,000 tested, 0.59% active;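 active means inhibition at 20 µM, scaled to each plate's controls, above about 33%, limit read from the data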
PREPL inh – PREPL enzyme inhibitors, primary screen, biochemical, fluorescence polarization. AID 2751, 2010. Prolyl endopeptidase-like (Homo sapiens), Q4J6C6. recombinant PREPL, fluorescence polarization activity-based probe. 320,000 tested, 0.68% active. inhibition, % at 5.96 µM; in the data active means inhibition above about 43%;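 further: 0% = enzyme with DMSO and 100% = wells lacking enzyme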
HNF4A DNA FP – change in binding of human HNF4A to DNA, primary screen, biochemical, fluorescence polarization, FITC-DNA; 1 h; activity change, % at 10 µM; 360,000 tested, 0.3% active; AID 1224865, 2016; in the data active means activity change above about 30%, passing the limit was not always enough
Tb MetRS inh – T. brucei MetRS inhibitors, primary screen, biochemical, luminescence. 360,000 tested, 0.4% active. inhibition, % at 11.9 µM. purified T. brucei MetRS, ATP depletion, Kinase-Glo luminescence. methionyl-tRNA synthetase (Trypanosoma brucei brucei). AID 624268, 2012;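 active means inhibition above a per-plate cutoff of the control wells' mean inhibition plus 3 SD, cut at about 5.5% in these data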;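 further: 0% = DMSO wells median and 100% = median of wells with control inhibitor compound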
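Material – parasite MetRS enzyme · Medium – HEPES-MgCl2-KCl buffer plus DTT, spermine, BSA, pyrophosphatase · Reagent – ATP, methionine and E. coli bulk tRNA substrates · Times – 15 min enzyme-compound preincubation, 2 h reaction, 10 min detection, 25 °C · Measured by – luminescence of leftover ATP · Evaluation – percent inhibition relative to median high and low control wells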
CSN inh – inhibitors of CSN-mediated cullin deneddylation, primary screen, biochemical, fluorescence polarization, uHTS; Purified CSN, SCF-Nedd8-OG deneddylation; 360,000 tested, 0.38% active; inhibition, % at 12.5 µM; COP9 signalosome complex subunit 5 (Homo sapiens), Q92905;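 active means pattern-corrected inhibition above about 35%, with an unprinted fluorescence ratio check between 0.5 and 1.5, limit read from the data, passing the limit was not always enough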;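 further: 0% = enzyme with substrate and 100% = substrate without enzyme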
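Detection – fluorescence polarization · System – HEK293T-derived human Csn5 enzyme · Controls – substrate-only high control, full reaction low control · Timing – 90 min, room temperature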
Numbers without * were called inactive; . = no result given; + = active, no number.

SMILES | Neddylation inh | Rpn11 block | PREPL inh | HNF4A DNA FP | Tb MetRS inh | CSN inh
C=CC(=O)Nc1ccc(Nc2nc(NC3CCC(N(C)C)CC3)nc3c2ncn3C(C)C)cc1 (centres undefined) | 4 | 2 | 28 | 18 | 0 | 37*
O=S(CC(O)(c1ccccc1)c1ccccc1)CC(O)(c1ccccc1)c1ccccc1 | -8 | -4 | . | -2 | 0 | -5
O=C(COc1ccc([N+](=O)[O-])cc1)NC(C(=O)O)C(O)c1cccc([N+](=O)[O-])c1 (centres undefined) | -25 | -2 | 15 | 8 | 0 | 53*
N#CC1=C(N)C(C#N)(C#N)[C@H](c2ccoc2)[C@H]2CN(Cc3ccccc3)CC=C12 | -1 | -82 | 52* | -43 | 0 | -56
OCCCn1c(-c2ccccc2)csc1=Nc1ccccc1 | 1 | -1 | 12 | -2 | 0 | 1
O[C@@H]1CN(Cc2cccs2)[C@@H](c2ccc(Cl)cc2)C[C@H]1n1cc(-c2ccc(F)cc2)nn1 | 1 | 1 | . | -6 | -2 | 0
CCCN1CCN(S(=O)(=O)c2ccc3c(c2)CCC(=O)N3)CC1 | -18 | 2 | 1 | 4 | 0 | -1
O=C(Nc1ccc2nc(-c3cccs3)c(-c3cccs3)nc2c1)N1CCOCC1 | . | 47* | -5 | 7 | 0 | 7
CCOC(=O)c1cccc(C2=CC(=O)C[C@H](c3ccc(OC)cc3)C2)c1 | -26 | 12 | -53 | -4 | 0 | 95*
CN(C)c1ccc(/C=C(/NC(=O)c2ccccc2)C(=O)NCCCn2ccnc2)cc1 | -6 | . | 11 | 14 | 0 | 72*
Brc1cccc(CNc2nc3ccccc3n2CCN2CCCCC2)c1 | -6 | -3 | 52* | 2 | 4 | 0
Cc1noc(C)c1NC(=O)N(C)C[C@H]1OCc2cn(nn2)CCCC(=O)N([C@@H](C)CO)C[C@@H]1C | -4 | -8 | . | 24 | -1 | 2
CC(=O)NC(Cc1ccccc1)C(=O)Oc1ccc2ccccc2c1 (centres undefined) | 0 | -9 | . | 3 | -1 | 3
CN1CCc2c(sc(N)c2C(=O)c2ccc(Cl)cc2)C1 | -4 | . | 26 | 40* | -1 | 24
Cc1ccc2c(C)c(C(=O)N3CCC(C(N)=O)(N4CCCCC4)CC3)oc2c1C | -7 | 6 | . | 4 | 0 | -1
O=c1[nH]c2ccccc2nc1/C=C(\O)C1CC1 | 1 | -2 | 1 | 2 | 1 | -3
CCSC(=O)N=Nc1ccc(O)cc1 | -22 | 3 | . | -3 | 0 | -2
C#CCOCCOCCOCCNc1nc(N2CCOCC2)nc(N2CCN(C(=O)CCCCCCCCCCNC(=O)[C@H]([C@@H](C)CC)n3cc(CCCCN=C(N)N)nn3)CC2)n1 | -17 | 2 | 27 | 2 | 0 | 0
O=C(COc1ccccc1)Nc1sc2c(c1C(=O)NCc1cccnc1)CCCC2 | -18 | 6 | 0 | -12 | -1 | 41*
O=C(O)CN1C(=O)/C(=C\c2cn(-c3ccccc3)nc2-c2ccccc2)SC1=S | -35 | -6 | 16 | -2 | 0 | 0
O=C(OCc1ccccc1)N1C=CCC[C@@H]1c1c(Cl)cccc1Br | -7 | 7 | . | 2 | 0 | 1
CC(=O)NC1CC2CCCC(C1)N2C(=O)Nc1ccc(Cl)c(C(F)(F)F)c1 (centres undefined) | -4 | 7 | 0 | 30* | 0 | 4
C=CC[C@H](CC(=O)NCCO)C(=O)N[C@@H](COC(=O)[C@@H](CC=C)Cc1ccc(F)cc1)Cc1ccccc1 | -24 | -2 | 7 | 4 | 0 | -4
Cc1ccc(/C=c2\s/c(=C(/C#N)C(=O)N3CCCC3)n(Cc3ccco3)c2=O)s1 | -8 | -16 | 7 | 1 | 2 | 13
CC(CSc1nnnn1-c1ccccc1)Cn1c(N2CCCC2)nc2c1c(=O)[nH]c(=O)n2C (centres undefined) | 6 | 11 | 46* | 1 | 0 | 5
SMILES | Neddylation inh | Rpn11 block | PREPL inh | HNF4A DNA FP | Tb MetRS inh | CSN inh
CCCOc1ccc(C(=O)c2ccccc2C(=O)O)cc1OCCC | -6 | 1 | 6 | -4 | -1 | 2
Cc1cccc(OCc2nc(C#N)c(NCc3ccc4c(c3)OCO4)o2)c1 | -2 | 4 | -13 | -2 | 0 | 3
Cc1ccc2nc(SCC(=O)Nc3cccc([N+](=O)[O-])c3)[nH]c2c1 | -32 | -1 | 10 | 2 | 72* | 0
CCO[C@@H]1OC(C(=O)N2CCN(Cc3ccc4c(c3)OCO4)CC2)=C[C@H](c2ccc3c(c2)OCO3)[C@H]1CCCO | . | . | 28 | . | . | .
COCCNC(=O)C1(C)Cc2c(-c3ccc(N(C)C)cc3)ccnc2O1 (centres undefined) | . | -7 | . | 0 | 0 | -4
CN(C)c1ccc(NC(=O)CCn2c(=S)oc3ccccc32)cc1 | 2 | -4 | 58* | 4 | 0 | 4
O=C(CN1CCN(C/C=C/c2ccccc2)CC1)Nc1cc([N+](=O)[O-])ccc1Cl | -20 | 4 | 49* | -2 | 0 | -19
Cn1cccc1/C=C1\SC(=S)N(Nc2ccccc2)C1=O | -67 | . | -12 | 58* | 0 | 34
CN1/C(=C/C(=O)c2ccc(Cl)cc2)Sc2cc3c(cc21)OCO3 | 16 | . | 18 | 45* | 0 | -9
Cc1occc1C(=O)N/N=C/C=C/c1ccc(N(C)C)cc1 | 40* | 10 | 12 | 24 | -1 | 16
COc1ccc(-n2nc3c(N4CCC(C(=O)N5CCC(C)CC5)CC4)nnc(C)c3c2C)cc1 | 22 | . | 39 | 99* | 1 | 64*
CS(=O)(=O)Nc1cccc(C2=NN(S(C)(=O)=O)C(c3ccc4c(c3)OCO4)C2)c1 (centres undefined) | 1 | 1 | -8 | 36* | 0 | -4
Cn1c(=O)c2cc(NC(=S)NCc3ccccc3F)ccc2n1Cc1ccccc1 | . | -2 | . | -4 | 1 | 3
N=C1/C(=C\c2ccc(-c3ccc(C(=O)O)cc3)o2)C(=O)N=C2SC=C(c3ccccc3)N12 | -13 | + | . | -40 | 0 | 50
O=S(=O)(c1ccccc1)N1N=C(c2ccccc2)CC1c1ccco1 (centres undefined) | . | . | -2 | . | . | .
CS(=O)(=O)N(CC(=O)N1CCOCC1)c1cccc(Cl)c1 | -11 | -10 | . | 5 | 0 | 90*
O=C1NC[C@H](c2ccccc2)N(CCC23CC4CC(CC(C4)C2)C3)C1=O | 7 | 0 | -1 | 5 | 0 | 74*

Screening data deposited in PubChem by several laboratories.
